Assay results reported in ChEMBL document CHEMBL1122018, “Synthesis and orexigenic activity of some 1-methyl-4-piperidylidene-Substituted pyrrolo[2,1-g][3] benzazepine and dibenzocycloheptene derivatives” (1982).

What was measured:
Assay type in all cases: functional
[1] = tested on: Felis catus; assay: Average food consumed at the dose of 0.50 mg/kg (po) using 10 cats per dose level at 30 min (control day/ test day); 47/190; settings: dose 0.5 mg/kg
Method in brief: (§1)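 Cats given test compound suspended in 1% methylcellulose, or 1% methylcellulose placebo, by gavage 30 min before a preweighed test meal. Food was offered in surplus for 3 h, and intake was found by reweighing at 30, 60 and 180 min. Ten cats per dose, each dosed no more than once weekly. Test-day intake was compared with the preceding control day by two-tailed paired t test (p < 0.05); values are mean ± SD.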

[2] = tested on: Felis catus; assay: Average food consumed at the dose of 0.25 mg/kg (po) using 10 cats per dose level at 180 min (control day/ test day); 45/231
[3] = tested on: Felis catus; assay: Average food consumed at the dose of 0.25 mg/kg (po) using 10 cats per dose level at 30 min (control day/ test day); 34/165; method in brief: as §1
[4] = tested on: Felis catus; assay: Average food consumed at the dose of 0.063 mg/kg (po) using 10 cats per dose level at 60 min (control day/ test day); 28/130
[5] = tested on: Felis catus; assay: Average food consumed at the dose of 0.063 mg/kg (po) using 10 cats per dose level at 30 min (control day/ test day); 14/112
[6] = tested on: Felis catus; assay: Average food consumed at the dose of 0.50 mg/kg (po) using 10 cats per dose level at 60 min (control day/ test day); 50/221; settings: dose 0.5 mg/kg; method in brief: as §1
[7] = tested on: Felis catus; assay: Average food consumed at the dose of 0.25 mg/kg (po) using 10 cats per dose level at 60 min (control day/ test day); 35/200; method in brief: as §1
[8] = tested on: Felis catus; assay: Average food consumed at the dose of 0.016 mg/kg (po) using 10 cats per dose level at 30 min (control day/ test day); 35/118
[9] = tested on: Felis catus; assay: Average food consumed at the dose of 0.063 mg/kg (po) using 10 cats per dose level at 180 min (control day/ test day); 59/195
[10] = tested on: Felis catus; assay: Average food consumed at the dose of 0.50 mg/kg (po) using 10 cats per dose level at 180 min (control day/ test day); 50/256; settings: dose 0.5 mg/kg; method in brief: as §1
[11] = tested on: Felis catus; assay: Average food consumed at the dose of 0.016 mg/kg (po) using 10 cats per dose level at 60 min (control day/ test day); 41/160
[12] = tested on: Felis catus; assay: Average food consumed at the dose of 0.016 mg/kg (po) using 10 cats per dose level at 180 min (control day/ test day); 46/193
[13] = tested on: Felis catus; assay: Average food consumed at the dose of 0.50 mg/kg (po) using 10 cats per dose level at 60 min (control day/ test day); 45/142; settings: dose 0.5 mg/kg; method in brief: as §1
[14] = tested on: Felis catus; assay: Average food consumed at the dose of 0.50 mg/kg (po) using 10 cats per dose level at 180 min (control day/ test day); 43/193; settings: dose 0.5 mg/kg; method in brief: as §1
[15] = tested on: Felis catus; assay: Average food consumed at the dose of 0.50 mg/kg (po) using 10 cats per dose level at 30 min (control day/ test day); 33/109; settings: dose 0.5 mg/kg; method in brief: as §1
[16] = tested on: Felis catus; assay: Average food consumed at the dose of 0.25 mg/kg (po) using 10 cats per dose level at 180 min (control day/ test day); 46/239
[17] = tested on: Felis catus; assay: Average food consumed at the dose of 0.50 mg/kg (po) using 10 cats per dose level at 30 min (control day/ test day); 51/189; settings: dose 0.5 mg/kg; method in brief: as §1
[18] = tested on: Felis catus; assay: Average food consumed at the dose of 0.50 mg/kg (po) using 10 cats per dose level at 180 min (control day/ test day); 46/243; settings: dose 0.5 mg/kg; method in brief: as §1
[19] = tested on: Felis catus; assay: Average food consumed at the dose of 0.063 mg/kg (po) using 10 cats per dose level at 60 min (control day/ test day); 37/178
[20] = tested on: Felis catus; assay: Average food consumed at the dose of 0.063 mg/kg (po) using 10 cats per dose level at 30 min (control day/ test day); 28/137
[21] = tested on: Felis catus; assay: Average food consumed at the dose of 0.25 mg/kg (po) using 10 cats per dose level at 30 min (control day/ test day); 33/172; method in brief: as §1
[22] = tested on: Felis catus; assay: Average food consumed at the dose of 0.016 mg/kg (po) using 10 cats per dose level at 30 min (control day/ test day); 16/91
[23] = tested on: Felis catus; assay: Average food consumed at the dose of 0.50 mg/kg (po) using 10 cats per dose level at 60 min (control day/ test day); 44/217; settings: dose 0.5 mg/kg; method in brief: as §1
[24] = tested on: Felis catus; assay: Average food consumed at the dose of 0.016 mg/kg (po) using 10 cats per dose level at 180 min (control day/ test day); 33/182
[25] = tested on: Felis catus; assay: Average food consumed at the dose of 0.25 mg/kg (po) using 10 cats per dose level at 60 min (control day/ test day); 40/208; method in brief: as §1
[26] = tested on: Felis catus; assay: Average food consumed at the dose of 0.016 mg/kg (po) using 10 cats per dose level at 60 min (control day/ test day); 16/119
[27] = tested on: Felis catus; assay: Average food consumed at the dose of 0.063 mg/kg (po) using 10 cats per dose level at 180 min (control day/ test day); 62/219

Compound: CN1CCC(=C2c3ccccc3C=Cc3ccccc32)CC1 [CYPROHEPTADINE]
- Average consumed [1]: 135 g
- Average consumed [2]: 179 g
- Average consumed [3]: 109 g
- Average consumed [4]: 80 g
- Average consumed [5]: 56 g
- Average consumed [6]: 157 g
- Average consumed [7]: 129 g
- Average consumed [8]: 75 g
- Average consumed [9]: 134 g
- Average consumed [10]: 194 g
- Average consumed [11]: 108 g
- Average consumed [12]: 157 g

Compound: CN1CCC(=C2c3cc(C(=O)O)ccc3CCn3cccc32)CC1.Cl
- Average consumed [13]: 125 g
- Average consumed [14]: 173 g
- Average consumed [15]: 92 g

Compound: CN1CCC(=C2c3ccccc3C=Cn3cccc32)CC1.O=C(O)C(=O)O
- Average consumed [16]: 183 g
- Average consumed [17]: 133 g
- Average consumed [18]: 193 g
- Average consumed [19]: 100 g
- Average consumed [20]: 66 g
- Average consumed [21]: 113 g
- Average consumed [22]: 43 g
- Average consumed [23]: 148 g
- Average consumed [24]: 126 g
- Average consumed [25]: 134 g
- Average consumed [26]: 69 g
- Average consumed [27]: 166 g
